Publication PMC3483883 (Bioorganic & medicinal chemistry letters, 2012)
One block for each compound: values may come before it.

Key:
[1] = system: L. infantum promastigotes; conditions: 400 μM, 24 h
leukotriene B4 ω-oxidase = conditions: read-out: IC50 leukotriene B4 ω-oxidase; suicide inhibitor; cited from earlier work
LdTopIB [2] = molecular target: T1, LdTopIB (Leishmania donovani, UniProt A0A3Q8IHS4+Q8WQM6); experiment: Plasmid DNA relaxation assay, LdTopIB; format: biochemical
[3] = system: fluconazole resistant Candida albicans strains; conditions: series of strains; cited from earlier work
[4] = system: Leishmania donovani, Trypanosoma brucei rhodesiense, Trypanosoma cruzi; experiment: Antiprotozoal activity against all the studied protozoa; format: cell-based; conditions: read-out: IC50 values against all the studied protozoa
Procedure, shortened: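 In vitro growth-inhibition IC50 against L. donovani, T. cruzi and T. b. rhodesiense. Values are averages of at least two independent assays, each run in duplicate. Reference drugs in the same set are melarsoprol, benznidazole, miltefosine and podophyllotoxin.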

hTopIB [5] = molecular target: T2, hTopIB (Homo sapiens, UniProt P11387); experiment: Plasmid DNA relaxation assay, hTopIB; format: biochemical
T2 sequence (P11387 1-765): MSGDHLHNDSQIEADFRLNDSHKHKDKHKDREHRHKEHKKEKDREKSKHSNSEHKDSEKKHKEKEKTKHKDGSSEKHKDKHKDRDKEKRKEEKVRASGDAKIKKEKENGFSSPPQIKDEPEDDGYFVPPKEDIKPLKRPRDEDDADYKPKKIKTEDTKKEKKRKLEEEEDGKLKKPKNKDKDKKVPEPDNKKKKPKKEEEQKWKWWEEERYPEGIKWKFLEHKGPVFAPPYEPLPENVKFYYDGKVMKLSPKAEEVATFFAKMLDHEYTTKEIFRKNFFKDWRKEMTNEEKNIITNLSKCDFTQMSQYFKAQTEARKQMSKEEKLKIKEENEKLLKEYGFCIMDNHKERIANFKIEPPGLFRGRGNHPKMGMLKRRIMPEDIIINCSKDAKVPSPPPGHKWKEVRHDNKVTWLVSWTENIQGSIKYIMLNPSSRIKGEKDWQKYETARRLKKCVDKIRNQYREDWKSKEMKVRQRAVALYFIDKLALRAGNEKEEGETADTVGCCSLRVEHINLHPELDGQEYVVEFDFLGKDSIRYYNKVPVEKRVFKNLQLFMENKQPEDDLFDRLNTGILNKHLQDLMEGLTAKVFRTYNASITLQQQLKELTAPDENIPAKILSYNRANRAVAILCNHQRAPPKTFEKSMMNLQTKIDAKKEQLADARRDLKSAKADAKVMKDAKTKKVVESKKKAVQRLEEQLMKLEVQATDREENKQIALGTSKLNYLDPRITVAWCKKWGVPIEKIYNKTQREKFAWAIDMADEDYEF

[6] = system: Trypanosoma brucei rhodesiense (bloodstream forms); experiment: Antiprotozoal activity against T. brucei rhodesiense bloodstream forms; format: cell-based; conditions: read-out: Trypanosoma brucei rhodesiense IC50
[7] = system: L. infantum promastigotes; experiment: Activity against L. infantum promastigotes; format: cell-based; conditions: Leishmania infantum, read-out: IC50 against L. infantum promastigotes
L6 cell cytotoxicity = format: cell-based; conditions: rat, L6 cells (rat skeletal myoblasts)
[8] = system: Leishmania donovani (axenic amastigotes); experiment: Antiprotozoal activity against L. donovani axenic amastigotes; format: cell-based; conditions: read-out: Leishmania donovani IC50
[9] = system: Murine macrophages BALB/c; experiment: Toxicity against BALB/c murine macrophages; format: cell-based; conditions: Mus musculus, Macrophage, read-out: Murine macrophages BALB/c IC50
LdTopIB [10] = molecular target: T1, LdTopIB; experiment: Supercoiled plasmid DNA TopIB-mediated cleavage assay, LdTopIB; format: biochemical
hTopIB [11] = molecular target: T2, hTopIB; experiment: Supercoiled plasmid DNA TopIB-mediated cleavage assay, hTopIB; format: biochemical; conditions: 100 μM

SMILES: OO [hydrogen peroxide]
apoptotic cells (Annexin-V-FITC) [1]: positive test

SMILES: C#CCCCCCCCCCCCCCCCC(=O)O [17-ODA, 17-octadecynoic acid]
IC50 (leukotriene B4 ω-oxidase): < 5 µM

SMILES: CCCCCCCCCCCCCCCC#CC(=O)O [2-ODA, 2-octadecynoic acid]
EC50 (LdTopIB [2]): 5.3 ± 0.7 µM

SMILES: CCCCCCCCCCCC#CCCCCC(=O)O [6-ODA, 6-octadecynoic acid]
IC50 against fluconazole resistant Candida albicans strains [3]: 0.45 to 0.65 µg/mL

SMILES: CC[C@@]1(O)C(=O)OCc2c1cc1n(c2=O)Cc2cc3ccccc3nc2-1 [CPT, camptothecin, reference compound]
EC50 (LdTopIB [2]): 0.67 ± 0.08 µM

IC50 [4]: 24.7 to 255 µM
EC50 (hTopIB [5]): > 100 µM
inhibition of hTopIB at 100 μM (hTopIB [5]): neither 2-TDA nor 2-HDA was inhibitory
EC50 (LdTopIB [2]): 67.8 ± 1.1 µM
SMILES: CCCCCCCCCCCC#CC(=O)O [2-TDA, 2-tetradecynoic acid]

IC50 [6]: 83.6 µM
IC50 [7]: 14.9 µM
IC50 [8]: 17.8 µM
IC50 [4]: 17.8 to 83.6 µM
EC50 (hTopIB [5]): > 100 µM
inhibition of hTopIB at 100 μM (hTopIB [5]): neither 2-TDA nor 2-HDA was inhibitory
inhibition of catalytic activity of LdTopIB (LdTopIB [10]; 100 μM): inhibits the catalytic activity
enzymatic activity of LdTopIB after pre-incubation (LdTopIB [10]; pre-incubated 15 min with 100 μM before DNA and CPT): fully inhibited
inhibition of hTopIB (hTopIB [11]): no inhibition
EC50 (LdTopIB [2]): 28.7 ± 1.3 µM
SMILES: CCCCCCCCCCCCCC#CC(=O)O [2-HDA, 2-hexadecynoic acid]
IC50 (L6 cell cytotoxicity): 340 µM
IC50 [9]: > 100 µM

SMILES: Nc1nc(N)nc(Nc2ccc([As]3SCC(CO)S3)cc2)n1 (stereo not shown) [Melarsoprol, reference compound]
IC50 [6]: 0.0075 µM
